pIC50: −log10 of the molar value. The source made the active and inactive calls. No cut-off for these calls is given here.
Key:
[1] = target: Human immunodeficiency virus type 1 reverse transcriptase (Human immunodeficiency virus 1) (UniProt Q72547); assay: Inhibition of RNase H activity of HIV-1 HXB2 reverse transcriptase p66/p51 preincubated with compound and RNA-DNA hybrid substrate followed by addition of magnesium ions
[2] = target: Human immunodeficiency virus type 1 reverse transcriptase (Human immunodeficiency virus 1) (UniProt Q72547); assay: Inhibition of RNase H activity of HIV-1 HXB2 reverse transcriptase p66/p51 pre-incubated with RNA-DNA hybrid followed by addition of compound and magnesium ions
[3] = test system: Human immunodeficiency virus 1; assay: Antiviral activity against HIV-1 isolate RF infected in human CEM-SS cells assessed as inhibition of virus induced cytopathic effect by XTT assay; type: functional, organism-based; settings: Human immunodeficiency virus 1, isolate RF
In short: (§1)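 HIV-1 RF isolate in human T-cell line CEM-SS; XTT-based cell viability read-out following Weislow et al.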

[4] = Cytotoxicity against human CEM-SS cells by XTT assay; type: cell-based; in short: as §1
[5] = target: Human immunodeficiency virus type 1 reverse transcriptase (Human immunodeficiency virus 1) (UniProt Q72547); assay: Binding affinity to HIV-1 HXB2 reverse transcriptase p66/p51 at increased temperature by Van't Hoff analysis
In short: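 His-p66/His-p51 RT (4 nM) and RNA-DNA hybrid (250 nM) were run at 20, 25, 30 and 35°C. The reaction was started with substrate, incubated 30 min and quenched with EDTA. Product fluorescence was read, with quadruplicate dose-response curves at each temperature. Ki was fitted as v_i/v_o = 1/[1 + ([I]/Ki)], simple nontight-binding inhibition.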

[6] = target: Human immunodeficiency virus type 1 reverse transcriptase (Human immunodeficiency virus 1) (UniProt Q72547); assay: Binding affinity to HIV-1 HXB2 reverse transcriptase p66/p51 assessed as changes in enzyme orientation on polypurine tract-containing RNA-DNA hybrid by FRET assay
In short: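 Single-molecule FRET. Substrate: 21-nt PPT:D2 RNA-DNA primer annealed at 1.2:1 to a biotinylated 50-nt DNA template. Cy5 acceptor near the template 3′ end; Cy3 donor on the RNase H C terminus of p66. His-p66/His-p51 RT is from the HXB2 isolate. Inhibitor was added at 10 μM final.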

[7] = target: T1, Human immunodeficiency virus type 1 reverse transcriptase (Human immunodeficiency virus 1, UniProt Q72547); assay: Inhibition of RNase H activity of HIV-1 reverse transcriptase
In short: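 Recombinant His-p66/His-p51 RT (HXB2) was mixed with inhibitor in DMSO, then the reaction was started with 18-bp hybrid (3′-fluorescein RNA/5′-dabsyl DNA). Run at 37°C for 10 min, read ex 475/em 520 nm every minute. IC50 from initial-rate % inhibition vs log[inhibitor], triplicate.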

Reverse transcriptase = Reverse transcriptase (Human immunodeficiency virus 2, UniProt Q06347); assay: Inhibition of RNase H activity of HIV-2 reverse transcriptase
Sequence of Reverse transcriptase (Q06347 whole entry): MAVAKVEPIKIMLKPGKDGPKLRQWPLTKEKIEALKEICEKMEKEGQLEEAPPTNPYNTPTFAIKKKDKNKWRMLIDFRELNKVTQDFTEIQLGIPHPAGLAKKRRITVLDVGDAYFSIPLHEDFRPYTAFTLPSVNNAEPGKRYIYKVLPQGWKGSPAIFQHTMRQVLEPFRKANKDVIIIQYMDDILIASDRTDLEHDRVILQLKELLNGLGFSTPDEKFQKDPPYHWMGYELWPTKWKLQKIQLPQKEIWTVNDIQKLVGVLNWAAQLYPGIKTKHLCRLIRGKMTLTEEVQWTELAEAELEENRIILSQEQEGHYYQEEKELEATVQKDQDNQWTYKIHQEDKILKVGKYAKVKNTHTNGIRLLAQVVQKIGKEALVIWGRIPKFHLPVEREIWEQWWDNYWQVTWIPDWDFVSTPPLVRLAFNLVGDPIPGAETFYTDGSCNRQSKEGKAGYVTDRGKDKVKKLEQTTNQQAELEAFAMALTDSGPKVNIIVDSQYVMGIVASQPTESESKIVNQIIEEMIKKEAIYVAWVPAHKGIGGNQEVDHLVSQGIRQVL

[8] = target: T1, Human immunodeficiency virus type 1 reverse transcriptase; assay: Inhibition of RNase H activity of HIV-1 HXB2 reverse transcriptase p66/p51 after 10 mins by fluorescence spectrophotometry
In short: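 His-p66/His-p51 RT from HIV-1 HXB2, 250 ng, with 250 nM 18-nt 3′-fluorescein RNA annealed to 5′-dabsyl DNA. Hydrolysis started by adding hybrid. 37°C, fluorescence (ex 475/em 520 nm) read every minute for 10 min. Percent inhibition from initial rates, plotted against log concentration. Triplicate.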

[9] = target: Human immunodeficiency virus type 1 reverse transcriptase (Human immunodeficiency virus 1) (UniProt Q72547); assay: Inhibition of DNA-dependent DNA polymerase activity of HIV1 HXB2 reverse transcriptase p66/p51at 50 uM after 10 mins by fluorescence spectrophotometry

Structure (SMILES)	pIC50 [8]	further results
NC(=O)c1c(N)sc2c1CCCCC2	–	inhibition [1]: Active; inhibition [2]: inactive; pIC50 [3]: 5.37; CC50 [4]: 19.9 µM; Activity [5]: inactive; Activity [6]: Active
CC(C)c1ccc(O)c(=O)c(O)c1 [BETA-THUJAPLICINOL]	–	pIC50 [7]: 6.60; pIC50 (Reverse transcriptase): 6.60; Activity [5]: inactive
NC(=O)c1ccsc1N	< 3.30	–
NC(=O)c1c(N)sc2c1CCCCCC2	< 3.30	–
Cc1ccc(NC(=O)c2c(NC(=O)c3ccccc3F)sc3c2CCCCC3)cc1	< 3.30	–
Cc1sc2nc(-c3ccccc3)[nH]c(=O)c2c1C	< 4.00	–
NC(=O)c1c(NC(=O)COc2ccccc2)sc2c1CCCCC2	5.16	–
Cc1sc(NC(=O)C2CC3CCC2C3)c(C(N)=O)c1C (centres undefined)	4.68	–
NC(=O)c1c(N)sc2c1CCC2	< 3.30	–
Cc1cc(Cl)ccc1CCC(=O)Nc1sc(C)c(C)c1C(N)=O	< 3.30	–
Cc1sc(NC(=O)c2ccc3c(c2)OCO3)c(C(N)=O)c1C	5.29	pIC50 [3]: 4.72; CC50 [4]: 38 µM
Cc1ccc(C(=O)Nc2sc(C)c(C)c2C(N)=O)cc1	5.55	–
COc1ccc(-c2nc3sc(C)c(C)c3c(=O)[nH]2)cc1	< 4.00	–
COc1ccccc1NC(=O)c1c(NC(=O)Cc2ccccc2)sc2c1CCCCC2	< 3.30	pIC50 [3]: 4.27; CC50 [4]: 141 µM
NC(=O)c1c(N)sc2c1CCCC2	4.85	–
O=C(Nc1sc2c(c1C(=O)Nc1cccc3ccccc13)CCCCC2)c1ccccc1F	< 3.30	–
CCOc1ccc(NC(=O)c2c(NC(=O)c3ccco3)sc3c2CCCCC3)cc1	5.38	–
Cc1onc(-c2ccccc2)c1C(=O)Nc1sc(C)c(C)c1C(N)=O	5.54	–
CCOc1ccc(NC(=O)c2c(NC(=O)c3ccccc3)sc3c2CCCCC3)cc1	< 3.30	–
Cc1sc(NC(=O)c2ccco2)c(C(N)=O)c1C	5.47	–
Cc1sc(NC(=O)c2cccc([N+](=O)[O-])c2)c(C(N)=O)c1C	5.89	Activity [6]: Active
Cc1sc2nc(-c3ccc([N+](=O)[O-])cc3)[nH]c(=O)c2c1C	6.07	Activity [6]: Active; inhibition [9]: inactive
Cc1sc(NC(=O)C2CCCO2)c(C(N)=O)c1C (centres undefined)	4.56	–
Cc1sc(NC(=O)c2ccc(Br)o2)c(C(N)=O)c1C	5.77	–
Cc1sc(N)c(C(N)=O)c1C	< 3.30	–

Source: ChEMBL document CHEMBL1671700, “Structure-activity analysis of vinylogous urea inhibitors of human immunodeficiency virus-encoded ribonuclease H” (Antimicrob Agents Chemother, 2010)
